Among the data in ChEMBL document CHEMBL2401735, “Synthesis and cytotoxicity of novel (thiazol-2-yl)hydrazine derivatives as promising anti-Candida agents” (Eur J Med Chem, 2013) are MIC values, retold here.

Values after ≈ are worked out from the molar mass of the structure shown. Bounds are passed on as bounds.

The test system of test [1] is Staphylococcus warneri. In words: Antibacterial activity against Staphylococcus warneri assessed as growth inhibition after 18 to 22 hrs by broth microdilution method. Format: functional. The essentials: (§1)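 Bacterial isolates subcultured for purity, identified conventionally. Broth microdilution per NCCLS in Mueller-Hinton II broth; plates with growth control (no compound) and medium-only control, incubated 18-22 h at 35 °C. MIC taken as lowest concentration giving complete growth inhibition by unaided eye.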

In test [2] the test system is Enterococcus faecalis. As to the kind of experiment: Antibacterial activity against […] assessed as growth inhibition after 18 to 22 hrs by broth microdilution method. Type of test: functional. In short, it runs like this: as §1
Test [3] concerns Streptococcus alpha-hemolyticus. As to the kind of experiment: Antibacterial activity against Streptococcus alpha-hemolyticus assessed as growth inhibition after 18 to 22 hrs by broth microdilution method.
The test system of test [4] is Escherichia coli. In words: Antibacterial activity against Escherichia coli assessed as growth inhibition after 18 to 22 hrs by broth microdilution method. Format: functional. In short, it runs like this:
as §1

Test [5] relates to Staphylococcus aureus. In words: Antibacterial activity against Staphylococcus aureus assessed as growth inhibition after 18 to 22 hrs by broth microdilution method. Type of test: functional. The essentials:
as §1

In test [6] the test system is Candida parapsilosis. As to the kind of experiment: Anticandida activity against Candida parapsilosis clinical isolate assessed as growth inhibition after 24 hrs by broth microdilution method. Format: functional. The settings on record: Lodderomyces parapsilosis. The essentials: (§2)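 Clinical Candida isolates subcultured for purity and optimal growth before testing; compounds dissolved in DMSO. Broth microdilution per NCCLS in Sabouraud dextrose broth, serial dilutions, inoculum about 10³/mL, with growth control and medium-only control; 24 h incubation at 37 °C. MIC is the lowest concentration giving complete visible inhibition.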

Test [7] concerns Candida albicans. In words: Anticandida activity against Candida albicans clinical isolate assessed as growth inhibition after 24 hrs by broth microdilution method. Type of test: functional. In short, it runs like this: as §2
Test [8] has as its system Candida tropicalis. As to the kind of experiment: Anticandida activity against Candida tropicalis clinical isolate assessed as growth inhibition after 24 hrs by broth microdilution method. Type of test: functional. In short, it runs like this:
as §2

Test [9] concerns Klebsiella oxytoca. In words: Antibacterial activity against Klebsiella oxytoca assessed as growth inhibition after 18 to 22 hrs by broth microdilution method. Format: functional. In short, it runs like this:
as §1

Test [10] deals with Nakaseomyces glabratus. As to the kind of experiment: Anticandida activity against Candida glabrata clinical isolate assessed as growth inhibition after 24 hrs by broth microdilution method. Format: functional. In short, it runs like this:
as §2

Test [11] relates to Pichia kudriavzevii. In words: Anticandida activity against Candida krusei clinical isolate assessed as growth inhibition after 24 hrs by broth microdilution method. Format: functional. In short, it runs like this: as §2
For test [12], the system named is [Candida] sake. As to the kind of experiment: Anticandida activity against Candida sake clinical isolate assessed as growth inhibition after 24 hrs by broth microdilution method. Format: functional. The settings on record: Fermentozyma sake. The essentials: as §2
The test system of test [13] is Proteus mirabilis. As to the kind of experiment: Antibacterial activity against Proteus mirabilis assessed as growth inhibition after 18 to 22 hrs by broth microdilution method. Type of test: functional. The essentials: as §1
Test [14] relates to Enterobacter sp. As to the kind of experiment: Antibacterial activity against Enterobacter spp. assessed as growth inhibition after 18 to 22 hrs by broth microdilution method. Format: functional. In short, it runs like this:
as §1

Regarding `CCC(CC)=NNc1nc(-c2ccc(OC)cc2OC)cs1`, the MIC is above 256 µg/mL in test [1]; above 256 µg/mL in test [2]; above 256 µg/mL in test [3]; above 256 µg/mL in test [4]; above 256 µg/mL in test [5]; 256 µg/mL (≈ 801 µM) in test [6]. Besides, the MIC in [7] is 128 µg/mL (≈ 401 µM); in test [8], 256 µg/mL (≈ 801 µM); in [9], above 256 µg/mL; in test [10], 128 µg/mL (≈ 401 µM); in test [11], 256 µg/mL (≈ 801 µM); in test [12], 256 µg/mL (≈ 801 µM). Moreover, the MIC in [13] and in test [14] was above 256 µg/mL in each case.

Take `COc1ccc(-c2csc(N/N=C(\C)CC(C)C)n2)c(OC)c1`: the MIC in test [1] was above 256 µg/mL; in test [2] it was above 256 µg/mL; in [3], above 256 µg/mL; in test [4], above 256 µg/mL; in [5], above 256 µg/mL; in test [6], 256 µg/mL (≈ 768 µM). The MIC in [7] was 128 µg/mL (≈ 384 µM); in [8] it was 256 µg/mL (≈ 768 µM); in test [9] it was above 256 µg/mL; in [10] it was 128 µg/mL (≈ 384 µM); in [11], 256 µg/mL (≈ 768 µM); in [12], 256 µg/mL (≈ 768 µM). Also, the MIC in [13] and in test [14] was above 256 µg/mL in each case.

Consider `C=CCC/C(C)=N/Nc1nc(-c2ccc(OC)cc2OC)cs1`, for which the MIC was above 256 µg/mL in [1]; above 256 µg/mL in test [2]; above 256 µg/mL in [3]; above 256 µg/mL in [4]; above 256 µg/mL in test [5]; 256 µg/mL (≈ 772 µM) in [6]. The MIC in test [7] is 64 µg/mL (≈ 193 µM); in test [8] it was 256 µg/mL (≈ 772 µM); in [9], above 256 µg/mL; in [10], 128 µg/mL (≈ 386 µM); in test [11], 256 µg/mL (≈ 772 µM); in test [12], 256 µg/mL (≈ 772 µM). Moreover, the MIC in test [13] and in [14] was above 256 µg/mL throughout.

For the molecule `CCCCC/C(C)=N/Nc1nc(-c2ccc(OC)cc2OC)cs1`, the MIC in [1] is above 256 µg/mL; in [2], above 256 µg/mL; in [3], above 256 µg/mL; in [4], above 256 µg/mL; in test [5] it was above 256 µg/mL; in test [6] it was 256 µg/mL (≈ 737 µM). The MIC was 64 µg/mL (≈ 184 µM) in test [7]; 256 µg/mL (≈ 737 µM) in test [8]; above 256 µg/mL in test [9]; 128 µg/mL (≈ 368 µM) in [10]; 256 µg/mL (≈ 737 µM) in [11]; 256 µg/mL (≈ 737 µM) in test [12]. The MIC in test [13] and in test [14] was above 256 µg/mL in each case.

On to `CCCC/C(CC)=N/Nc1nc(-c2ccc(OC)cc2OC)cs1`, for which the minimum inhibitory concentration (MIC) was above 256 µg/mL in test [1]; above 256 µg/mL in [2]; above 256 µg/mL in [3]; above 256 µg/mL in test [4]; above 256 µg/mL in [5]; 256 µg/mL (≈ 737 µM) in test [6]. The MIC in test [7] was 128 µg/mL (≈ 368 µM); in test [8], 256 µg/mL (≈ 737 µM); in [9] it was above 256 µg/mL; in [10], 128 µg/mL (≈ 368 µM); in test [11], 256 µg/mL (≈ 737 µM); in [12], 256 µg/mL (≈ 737 µM). Also, the MIC in [13] and in [14] was above 256 µg/mL in each case.

Turning to `CCCCCC/C(C)=N/Nc1nc(-c2ccc(OC)cc2OC)cs1`, the minimum inhibitory concentration (MIC) was above 256 µg/mL in test [1]; above 256 µg/mL in test [2]; above 256 µg/mL in test [3]; above 256 µg/mL in test [4]; above 256 µg/mL in test [5]; 256 µg/mL (≈ 708 µM) in test [6]. Moreover, the MIC in test [7] is 64 µg/mL (≈ 177 µM); in test [8], 256 µg/mL (≈ 708 µM); in test [9] it was above 256 µg/mL; in test [10] it was 64 µg/mL (≈ 177 µM); in test [11], 256 µg/mL (≈ 708 µM); in test [12] it was 256 µg/mL (≈ 708 µM). Also, the MIC in test [13] and in test [14] was above 256 µg/mL in each case.

For the molecule `COc1ccc(-c2csc(N/N=C(\C)C3CCCCC3)n2)c(OC)c1`, the MIC in [1] was above 256 µg/mL; in test [2], above 256 µg/mL; in [3], above 256 µg/mL; in test [4] it was above 256 µg/mL; in [5], above 256 µg/mL; in test [6], 256 µg/mL (≈ 712 µM). Moreover, the MIC was 64 µg/mL (≈ 178 µM) in [7]; 256 µg/mL (≈ 712 µM) in [8]; above 256 µg/mL in [9]; 64 µg/mL (≈ 178 µM) in test [10]; 256 µg/mL (≈ 712 µM) in [11]; 256 µg/mL (≈ 712 µM) in [12]. For the same molecule, the MIC in [13] and in [14] was above 256 µg/mL throughout.

For `COc1ccc(-c2csc(NN=C3CCCCCCC3)n2)c(OC)c1`, the MIC was above 256 µg/mL in test [1]; above 256 µg/mL in test [2]; above 256 µg/mL in [3]; above 256 µg/mL in test [4]; above 256 µg/mL in [5]; 256 µg/mL (≈ 712 µM) in test [6]. The MIC was 64 µg/mL (≈ 178 µM) in test [7]; 256 µg/mL (≈ 712 µM) in test [8]; above 256 µg/mL in test [9]; 256 µg/mL (≈ 712 µM) in test [10]; 256 µg/mL (≈ 712 µM) in test [11]; 256 µg/mL (≈ 712 µM) in test [12]. Further, the MIC in test [13] and in [14] was above 256 µg/mL each time.

Turning to `CC(C)=NNc1nc(-c2ccc(Cl)cc2Cl)cs1`, the MIC is above 256 µg/mL in test [1]; above 256 µg/mL in [2]; above 256 µg/mL in test [3]; above 256 µg/mL in [4]; above 256 µg/mL in [5]; 8 µg/mL (≈ 26.6 µM) in test [6]. Also, the MIC in [7] is 2 µg/mL (≈ 6.66 µM); in test [8] it was 4 µg/mL (≈ 13.3 µM); in [9], above 256 µg/mL; in [10], 2 µg/mL (≈ 6.66 µM); in test [11], 8 µg/mL (≈ 26.6 µM); in [12], 8 µg/mL (≈ 26.6 µM). Besides, the MIC in test [13] and in [14] was above 256 µg/mL throughout.

Consider `CC/C(C)=N/Nc1nc(-c2ccc(Cl)cc2Cl)cs1`, for which the MIC in [1] was above 256 µg/mL; in test [2], above 256 µg/mL; in test [3], above 256 µg/mL; in [4] it was above 256 µg/mL; in [5] it was above 256 µg/mL; in test [6], 8 µg/mL (≈ 25.5 µM). The MIC in [7] is 2 µg/mL (≈ 6.36 µM); in [8], 4 µg/mL (≈ 12.7 µM); in [9], above 256 µg/mL; in test [10], 4 µg/mL (≈ 12.7 µM); in [11] it was 8 µg/mL (≈ 25.5 µM); in test [12], 8 µg/mL (≈ 25.5 µM). Also, the MIC in test [13] and in test [14] was above 256 µg/mL in each case.

On to `CCC/C(C)=N/Nc1nc(-c2ccc(Cl)cc2Cl)cs1`, for which the MIC in [1] is above 256 µg/mL; in [2], above 256 µg/mL; in [3] it was above 256 µg/mL; in [4], above 256 µg/mL; in test [5], above 256 µg/mL; in test [6], 256 µg/mL (≈ 780 µM). The MIC in test [7] was 2 µg/mL (≈ 6.09 µM); in [8], 4 µg/mL (≈ 12.2 µM); in test [9], above 256 µg/mL; in test [10], 2 µg/mL (≈ 6.09 µM); in test [11], 256 µg/mL (≈ 780 µM); in [12] it was 256 µg/mL (≈ 780 µM). In addition, the MIC in test [13] and in test [14] was above 256 µg/mL in each case.

Regarding `CCC(CC)=NNc1nc(-c2ccc(Cl)cc2Cl)cs1`, the MIC in test [1] was above 256 µg/mL; in test [2], above 256 µg/mL; in test [3] it was above 256 µg/mL; in [4], above 256 µg/mL; in test [5], above 256 µg/mL; in [6], 256 µg/mL (≈ 780 µM). The minimum inhibitory concentration (MIC) in test [7] is 0.5 µg/mL (≈ 1.52 µM); in [8], 4 µg/mL (≈ 12.2 µM); in [9], above 256 µg/mL; in [10], 4 µg/mL (≈ 12.2 µM); in [11] it was 256 µg/mL (≈ 780 µM); in test [12] it was 256 µg/mL (≈ 780 µM). Besides, the MIC in test [13] and in test [14] was above 256 µg/mL throughout.
